HTR1E antagonist = blocks the human 5-HT1E serotonin receptor; AID 571; actives 0.99% (n = 65,000); inhibition, % at 6 µM; CHO 5-HT1E Ga15 NFAT-bla reporter, FRET, antagonist;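 active means inhibition above a set limit, the mean inhibition across every tested compound plus 3 SD, cut at about 29% in these data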;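 further: signal is the 460 over 535 nm emission ratio of beta-lactamase substrate; 0% = agonist plus DMSO wells and 100% = wells without agonist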
5HT1a antag = blocks the human serotonin 5-HT1a receptor. inhibition, % at 10 µM. P08908. CHO 5-HT1a Ga15 NFAT-bla reporter, antagonist mode. actives 0.68% (n = 62,000);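 active means inhibition above the mean of all tested compounds plus 3 SD, cut at about 43% in these data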;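 further: receptor stimulated by 5-CT agonist at 100 nM near EC80; beta-lactamase reporter measured by ratiometric fluorescence of a cleavable substrate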
Target sequence (P08908 whole entry, looked up): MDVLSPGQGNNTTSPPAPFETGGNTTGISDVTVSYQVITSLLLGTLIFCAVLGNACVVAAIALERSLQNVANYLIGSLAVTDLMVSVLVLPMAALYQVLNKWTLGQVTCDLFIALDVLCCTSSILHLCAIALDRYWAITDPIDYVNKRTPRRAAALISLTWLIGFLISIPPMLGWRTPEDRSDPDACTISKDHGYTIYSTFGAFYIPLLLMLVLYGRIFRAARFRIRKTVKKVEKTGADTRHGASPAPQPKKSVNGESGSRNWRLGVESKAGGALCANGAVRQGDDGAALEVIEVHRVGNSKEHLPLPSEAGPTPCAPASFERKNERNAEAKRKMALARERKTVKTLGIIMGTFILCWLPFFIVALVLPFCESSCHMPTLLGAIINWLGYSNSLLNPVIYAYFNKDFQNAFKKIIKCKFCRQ
5HT1a ag = 5-HT1a (human) receptor agonism. actives 0.56% (n = 65,000). activation, % at 10 µM. P08908. CHO 5-HT1a Ga15 NFAT-bla reporter, FRET ratio; 0% basal, 100% maximal reference agonist. AID 567;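 active means activation above the screen-wide mean activation plus 3 SD, cut at about 19% in these data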;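 further: 0% = DMSO wells and 100% = 5-CT at EC100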
S1P3 ag = agonists of human S1P3 receptor; Q99500; S1P3 NFAT-BLA reporter cells, agonism, FRET ratio; relative to 1 µM S1P, basal subtracted; activation, % at 4.5 µM; actives 0.1% (n = 60,000); AID 373;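 active means activation above the screen-wide mean plus 3 SD, cut at about 4.5% in these data, passing the limit was not always enough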
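material = human S1P3 NFAT-BLA reporter CHO cells | schedule = 4 h compound at 37 °C, 2 h substrate at RT | measured by = fluorescent BLA substrate, ex 405 nm, em 460/535 nm ratio | controls = 1 µM S1P reference | replication = primary once, confirmation triplicate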
5HT1E ag = activates the human 5-HT1E serotonin receptor. P28566. CHO 5-HT1E Ga15 NFAT-bla reporter, FRET; 0% DMSO wells, 100% control agonist wells. activation, % at 6 µM. actives 0.69% (n = 65,000). AID 574;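 active means activation above a set limit, the screen-wide mean activation plus 3 SD, cut at about 8.5% in these data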;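 further: 100% = positive control agonist at 1 µM giving full maximal response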
S1P1 ag pot = S1P1 (human) agonism or agonism potentiation; P21453; AID 449; S1P1 CRE-bla cells, forskolin, beta-lactamase FRET, potentiator mode; S1P1 agonist co-added at EC20, 2 nM; 100% = saturating reference agonist, 0% = basal; activation, % at 9.5 µM; actives 0.57% (n = 56,000);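 active means activation above a cutoff set at the mean activation of all tested compounds plus 3 SD, cut at about 54% in these data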;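 further: forskolin at 4 µM as EC80 and the EC20 agonist is SEW2871; 100% = SEW2871 at its EC100 plus forskolin at EC80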
Active calls of the source: *; nt = no result given. A selection: hits, their analogues and other compounds. The true share with any hit is near 3%.

SMILES | HTR1E antagonist | 5HT1a antag | 5HT1a ag | S1P3 ag | 5HT1E ag | S1P1 ag pot
COc1cc(N2CN=c3s/c(=C\c4ccccn4)c(=O)n3C2)cc(OC)c1OC | -3.3 | 6.1 | -2.8 | -1.1 | -0.2 | -20.3
CC(=O)c1cccc(NC(=O)c2nccnc2C(=O)O)c1 | 5.2 | -14.3 | 109.1* | 0.6 | -0.8 | 11.4
CCOC(=O)c1cncc(NC(=O)c2ccccc2)c1 | -9.2 | -12.1 | 1.2 | -1.3 | 0.4 | 3.1
Cc1cc(/C=N/n2cnnc2)c(C)n1-c1ccc(Cl)cc1Cl | 40.4* | 32.4 | -1.9 | -1.5 | 0.3 | -8.1
CC(C)C(c1nnnn1C(C)(C)C)N1CCN(c2cccc(Cl)c2)CC1 (stereo unspecified) | -2.6 | 26.8 | 0.2 | -0.1 | -0.7 | 12.2
O=C(Nc1ccc(Oc2ccc(NC(=O)c3ccco3)c(NC(=O)c3ccco3)c2)cc1)c1ccco1 | 18.1 | 58.8* | -1.6 | 0.3 | -1.2 | -10.0
Cc1ccc(-c2nnn(CC(=O)N(Cc3cccs3)C(C(=O)NC3CCCC3)c3ccco3)n2)o1 (stereo unspecified) | 17.2 | 17.4 | 1.7 | -0.8 | 0.6 | 25.0
O=C(Nc1ccccc1C(F)(F)F)N1CCN(c2ccc3nncn3n2)CC1 | 0.8 | -10.9 | -0.5 | -1.1 | -1.6 | 0.0
COc1ccccc1Oc1ccc2c(c1)C(=O)N(c1ccc(O)cc1)C2=O | -3.4 | -1.4 | -2.9 | -0.7 | 0.7 | 111.5*
O=C(Nc1cccc(S(=O)(=O)c2cccc(NC(=O)C3CC3)c2)c1)C1CC1 | -8.5 | -1.6 | 0.3 | 0.0 | 0.3 | 29.9
CCC(C)c1ccc2oc(-c3ccc(NC(=O)Cn4cnc5c(=O)n(C)c(=O)n(C)c54)cc3)nc2c1 (stereo unspecified) | -5.2 | 9.3 | 7.7 | -0.5 | 1.9 | 110.8*
CCc1nnc(NC(=O)CSc2nccn2-c2cc(C)cc(C)c2)s1 | 6.5 | 12.0 | 1.3 | -0.4 | 0.2 | 9.4
CC(C)C[C@H](N)c1nnc(S(=O)(=O)Cc2ccc(F)cc2)o1 | 42.8* | 87.8* | -0.1 | -2.2 | 0.0 | 5.1
N#Cc1cc2c(=O)n3ccccc3nc2n(CCCN2CCOCC2)c1=O | -33.7 | -23.5 | 15.4 | 4.4 | 4.9 | -36.1
CN(C)c1ccnc(NCc2ccccc2)c1C#N | 10.4 | 10.4 | 20.3* | -0.5 | 0.0 | 0.6
COc1cccc(N2CCN(C3OC(=O)c4ccccc43)CC2)c1 (stereo unspecified) | 7.8 | 1.4 | -1.0 | -0.5 | 23.3* | 1.0
CC(C)Nc1nc(-c2ccccc2)nc(-n2ccnc2)n1 | 30.3* | 36.4 | -1.8 | -1.2 | 8.5 | 1.7
O=S1(=O)Nc2c(ccc3cccnc23)-c2ccccc21 | 61.0* | 73.5* | -4.0 | -1.3 | 7.4 | 117.6*
CN(c1cc(=O)n2ccccc2n1)C1CCCCC1 | 16.1 | -2.3 | 29.6* | 0.1 | -0.8 | 2.9
CCC(C)(C(=O)NC1CCCC1)N(Cc1cccs1)C(=O)Cc1cccs1 (stereo unspecified) | 8.1 | 59.2* | 0.4 | nt | -1.4 | nt
Cn1cnnc1SCC(=O)Nc1ccccc1Sc1ccccc1 | -4.3 | -9.7 | 310.6* | 0.8 | 0.2 | 7.0
O=C(Cn1cc2c(n1)CCCCC2)NC1CCN(Cc2ccccc2)CC1 | -0.6 | 7.0 | 28.5* | 0.6 | 0.5 | -9.4
CCC(c1nnnn1Cc1ccc2c(c1)OCO2)N1CCN(c2ccccc2)CC1 (stereo unspecified) | 13.7 | 39.1 | 0.4 | -0.1 | -1.9 | 8.4
Cc1ccc(-c2nn(C)c(=O)c3ccccc23)cc1S(=O)(=O)NCCO | 28.9* | 5.7 | -2.1 | -1.3 | -0.5 | nt
COc1ccc(CCNC(=O)C2CCCN(Cc3nc(-c4ccccc4C)oc3C)C2)cc1OC (stereo unspecified) | -7.5 | -3.4 | 33.1* | 0.2 | 0.4 | -28.7
SMILES | HTR1E antagonist | 5HT1a antag | 5HT1a ag | S1P3 ag | 5HT1E ag | S1P1 ag pot
N#Cc1cc2c(=O)n3ccccc3nc2n(Cc2cccnc2)c1=O | -10.4 | -47.2 | 37.0* | 6.9 | 7.5 | -49.1
Clc1ccccc1-c1nnc2sc(-c3ccncc3)nn12 | 11.7 | 10.7 | -0.5 | -0.6 | -0.2 | -3.9
CCOC(=O)N1CCC(NC(=O)C2CCCN(Cc3nc(-c4cccc(Cl)c4)oc3C)C2)CC1 (stereo unspecified) | 11.8 | 24.8 | 2.0 | -1.9 | 0.8 | 102.8*
COc1ccc(S(=O)(=O)N(C)CC(=O)N2CCC(C(N)=O)CC2)cc1Cl | 11.9 | -7.9 | -3.4 | 0.3 | 1.2 | 2.9
COc1ccccc1N=c1oc2cc(O)ccc2cc1C(=O)NCC1CCCO1 (stereo unspecified) | -30.2 | -66.0 | 53.6* | 3.4 | 14.7* | -69.7
Cn1cc(/C=N/n2cnc3scc(-c4ccccc4)c3c2=O)c2ccccc21 | 30.3* | 9.5 | 2.9 | -1.2 | -0.6 | 29.1
C=CCNc1nc(-c2ccccc2)nc(-n2ccnc2)n1 | 14.2 | 8.3 | -0.3 | -0.9 | 1.6 | -18.5
N#Cc1c(N)nc(SCc2ccncc2)c(C#N)c1-c1cccs1 | 42.6* | 4.9 | 0.7 | -1.4 | 0.0 | 17.6
CCc1nc(Nc2ccc(N3CCN(C(C)=O)CC3)cc2)c2oc3ccccc3c2n1 | 33.8* | 1.2 | 4.1 | 0.1 | -0.1 | -35.3
COc1ccccc1N1CCN(C(=O)CSc2nc(C)c(Cc3ccccc3)c(=O)[nH]2)CC1 | -2.6 | 12.1 | 2.2 | -0.2 | 20.5* | -15.1
O=C1CC(C(=O)Nc2nccs2)C(c2ccccc2)O1 (stereo unspecified) | -3.5 | -14.3 | -1.5 | nt | 0.5 | nt
COc1cc(-c2nn3c(-c4cccnc4)nnc3s2)cc(OC)c1OC | 18.9 | nt | -1.4 | -0.2 | -0.3 | -8.1
CCOC(=O)c1[nH]c(COC(=O)C2CC(=O)N(Cc3ccccc3)C2)c(C(=O)OCC)c1C (stereo unspecified) | 10.0 | 10.2 | -1.9 | 0.3 | 0.3 | -6.3
CCC(C)(C(=O)NC1CCCC1)N(Cc1ccco1)C(=O)c1ccccn1 (stereo unspecified) | 1.7 | 31.5 | -0.7 | -0.6 | -0.5 | -0.7
CCOC(=O)N1CCC(N2Cc3cccc(C(=O)N4CC(C)CC(C)C4)c3C2=O)CC1 (stereo unspecified) | -3.3 | 2.8 | -0.3 | 0.3 | 0.5 | 15.4
CC1(C)Cc2cccc(OCC(O)CN3CCN(c4ccccn4)CC3)c2O1 (stereo unspecified) | -4.4 | 11.0 | 21.2* | -0.1 | 0.1 | 14.8
Cc1cc(/N=C/C=C2\N(C)c3ccccc3C2(C)C)n(CCC#N)n1 | -8.8 | -11.1 | -0.3 | -0.3 | 0.9 | 6.9
COc1ccc(CNC(=O)CSc2nnnn2-c2ccc(O)cc2)cc1 | -7.1 | 1.9 | -0.9 | nt | 0.1 | nt
COC(=O)CS(=O)(=O)c1nnc([C@H](Cc2ccccc2)NC(=O)OC(C)(C)C)o1 | 29.4* | 33.4 | -6.7 | -1.4 | -0.3 | 55.6*
Cc1ccc(C)c(/C(O)=C2\C(=O)C(=O)N(Cc3cccnc3)C2c2cccnc2)c1 (stereo unspecified) | 5.3 | 6.8 | 0.7 | -0.3 | -1.0 | 9.2

High-throughput results as filed in PubChem.
